From ChEMBL document CHEMBL1141440, “Sesquiterpene lactones from the roots of Ferula varia and their cytotoxic activity” (J Nat Prod, 2007) come the findings set out here.

≈ marks a conversion by molar mass, not a printed value. Some results are limits rather than exact numbers.

One data set relates to KB. Nature of the data set: Cytotoxicity against human KB cells. Type of data set: functional, cell-based. The method in brief: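 KB human epidermoid carcinoma cells were grown in DMEM with 10% FBS at 37 °C under humidified 5% CO2. Cytotoxicity was given as IC50 in µg/mL.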
Data set [1] can be described thus: Cytotoxicity against multidrug-resistant human KB-C2 cells. Type of data set: functional, cell-based. The method in brief: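 KB-C2, a multidrug-resistant KB subline, was maintained in DMEM with 10% FBS and 5 µM colchicine at 37 °C under humidified 5% CO2. Cytotoxicity was reported as IC50 in µg/mL.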
A further data set has as its system K562. Nature of the data set: Cytotoxicity against multidrug-resistant human K562 cells. The class given is functional, cell-based. The note with it: in the assay text read “human K562 cells” for “multidrug-resistant human K562 cells”. Summed up: (§1)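 K562/Adr cells, a doxorubicin-resistant leukemia line, were grown in RPMI1640 with 10% FBS and 0.5 µM doxorubicin at 37 °C under humidified 5% CO2. Cytotoxicity was expressed as IC50 in µg/mL.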

A short description of data set [2]: Cytotoxicity against doxorubicin-resistant human K562/Adr cells. Type of data set: functional, cell-based. The method in brief: as §1
A further data set concerns MCF7. Nature of the data set: Cytotoxicity against human MCF7 cells. The class given is functional, cell-based. The method in brief: (§2)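 MCF7 breast and COLO205 colon carcinoma cells were cultured in RPMI1640 with 10% FBS at 37 °C in humidified 5% CO2-95% air. Cytotoxicity was read as IC50 in µg/mL.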
The subject of another data set is COLO 205. Nature of the data set: Cytotoxicity against human COLO205 cells. Type of data set: functional, cell-based. Summed up: as §2
The nature of data set [3]: Cytotoxicity against multidrug-resistant human KB-C2 cells in presence of 2.5 uM colchicine. Type of data set: functional, cell-based. Summed up:
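KB-C2 cells were kept in DMEM with 10% FBS and 5 µM colchicine, then tested for cytotoxicity with 2.5 µM colchicine added during exposure to samples. IC50 was given in µg/mL.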

Data set [4] deals with ATP-dependent translocase ABCB1 (Homo sapiens, UniProt P08183). Nature of the data set: Effect on P-glycoprotein expressed in KB-C2 cells assessed as increase in accumulation of rhodamine 123 at 50 uM. Type of data set: cell-based. The note with it: kb-c2, 50 µM. The method in brief: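 For P-gp substrate accumulation, KB-C2 cells were incubated 2 h with 20 µM rhodamine 123 plus sample, then washed and lysed in 0.1% Triton X-100 in PBS. Retained fluorescence was measured and accumulation expressed as a percentage increase.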
ATP-dependent translocase ABCB1, sequence (P08183 whole entry): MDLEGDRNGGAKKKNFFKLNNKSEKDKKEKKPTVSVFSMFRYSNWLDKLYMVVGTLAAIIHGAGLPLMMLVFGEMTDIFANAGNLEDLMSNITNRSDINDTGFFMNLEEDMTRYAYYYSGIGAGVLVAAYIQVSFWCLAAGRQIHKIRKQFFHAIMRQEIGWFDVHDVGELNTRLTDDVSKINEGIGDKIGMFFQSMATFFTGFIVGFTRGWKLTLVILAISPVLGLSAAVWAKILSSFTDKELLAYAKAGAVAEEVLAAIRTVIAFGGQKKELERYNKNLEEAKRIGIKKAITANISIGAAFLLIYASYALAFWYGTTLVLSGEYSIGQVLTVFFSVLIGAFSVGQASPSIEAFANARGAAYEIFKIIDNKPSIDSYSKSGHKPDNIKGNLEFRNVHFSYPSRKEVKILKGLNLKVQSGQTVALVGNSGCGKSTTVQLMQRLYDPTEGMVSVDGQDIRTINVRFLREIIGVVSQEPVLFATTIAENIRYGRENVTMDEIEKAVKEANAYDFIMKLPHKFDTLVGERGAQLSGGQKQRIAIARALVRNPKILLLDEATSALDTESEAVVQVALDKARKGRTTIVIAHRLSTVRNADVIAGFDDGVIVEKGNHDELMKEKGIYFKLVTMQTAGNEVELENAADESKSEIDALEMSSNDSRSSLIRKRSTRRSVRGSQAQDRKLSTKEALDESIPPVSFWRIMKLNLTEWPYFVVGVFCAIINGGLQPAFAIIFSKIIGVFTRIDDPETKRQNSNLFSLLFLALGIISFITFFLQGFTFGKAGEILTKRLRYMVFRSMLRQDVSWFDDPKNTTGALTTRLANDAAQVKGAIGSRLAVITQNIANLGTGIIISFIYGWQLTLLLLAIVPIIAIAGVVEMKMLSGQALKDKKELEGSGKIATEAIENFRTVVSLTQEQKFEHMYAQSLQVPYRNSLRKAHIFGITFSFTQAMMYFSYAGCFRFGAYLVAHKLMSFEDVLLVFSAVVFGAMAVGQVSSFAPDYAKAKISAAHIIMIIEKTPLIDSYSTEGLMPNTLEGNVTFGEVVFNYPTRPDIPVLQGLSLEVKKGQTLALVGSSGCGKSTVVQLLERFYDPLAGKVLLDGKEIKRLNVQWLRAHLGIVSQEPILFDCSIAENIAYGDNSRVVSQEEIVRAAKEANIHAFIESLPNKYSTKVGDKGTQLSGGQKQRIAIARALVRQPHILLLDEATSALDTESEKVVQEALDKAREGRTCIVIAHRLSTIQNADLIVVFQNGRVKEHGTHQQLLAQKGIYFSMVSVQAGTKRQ

What is called IC50 is the concentration that inhibits the measured activity by half. Take `C=C1[C@@H](OC(=O)C(C)CC)C=C[C@@]2(C)CC[C@@H]3[C@@H](OC(=O)[C@@H]3C)[C@H]12` (some centres not stated): the IC50 (in the data set on KB; in data set [1]; in the data set with K562; in data set [2]; in the data set with MCF7; in the data set with COLO 205) was above 100 µg/mL each time.
For the compound `C=C1C=C[C@@H](OC(=O)/C(C)=C/C)[C@@]2(C)CC[C@@H]3[C@@H](OC(=O)[C@]3(C)O)[C@H]12`, the IC50 (in the data set with KB; in data set [1]; in the data set on K562; in data set [2]; in the data set on MCF7; with COLO 205) was above 100 µg/mL in each case.
For `C=C1[C@H]2O[C@H]2[C@@H](OC(=O)/C(C)=C/C)[C@@]2(C)CC[C@@H]3[C@@H](OC(=O)[C@@]3(O)COC(=O)/C(C)=C\C)[C@H]12`, the IC50 with KB was 91.4 µg/mL (≈ 198 µM); in data set [1], 98 µg/mL (≈ 213 µM); in data set [3] it was 48.3 µg/mL; with K562, above 100 µg/mL; in data set [2], above 100 µg/mL; in the data set with MCF7, above 100 µg/mL. In addition, the IC50 in the data set with COLO 205 was above 100 µg/mL. In data set [4], the Activity was found to be 169%.
Take `C/C=C(\C)C(=O)O[C@H]1C[C@](C)(O)C2CC=C(C)[C@H]2[C@@H]2OC(=O)[C@H](C)[C@@H]21` (some centres not stated): the IC50 was above 100 µg/mL with KB; above 100 µg/mL in data set [1]; 25.4 µg/mL in data set [3]; above 100 µg/mL with K562; above 100 µg/mL in data set [2]; above 100 µg/mL in the data set with MCF7. The compound further had an IC50 in the data set with COLO 205 above 100 µg/mL. In addition, the Activity in data set [4] came to 114%.
Consider `C=C1C(=O)O[C@@H]2[C@H]1CC[C@]1(C)[C@H](OC(=O)/C(C)=C/C)C=CC(=C)[C@@H]21` [DEHYDROOOPODIN], for which the IC50 in the data set with KB was 46.1 µg/mL (≈ 140 µM); in data set [1], 56.9 µg/mL (≈ 173 µM); in data set [3] it was 55.8 µg/mL; with K562, 36.8 µg/mL (≈ 112 µM); in data set [2] it was above 100 µg/mL.
On to `COc1cccc2c1C(=O)c1c(O)c3c(c(O)c1C2=O)C[C@@](O)(C(=O)CO)C[C@@H]3O[C@H]1C[C@H](N)[C@H](O)[C@H](C)O1` [DOXORUBICIN], for which the IC50 in the data set with KB was 0.22 µg/mL (≈ 0.405 µM); in data set [1], above 100 µg/mL; in the data set with K562, 0.45 µg/mL (≈ 0.828 µM); in data set [2], 15.3 µg/mL (≈ 28.1 µM).
Turning to `C=C1C=C[C@@H](OC(=O)/C(C)=C/C)[C@@]2(C)CC[C@@H]3[C@@H](OC(=O)[C@@H]3C)[C@H]12` [OOPODIN], the IC50 was 34.7 µg/mL (≈ 105 µM) with KB; 24.7 µg/mL (≈ 74.8 µM) in data set [1]; 13.8 µg/mL in data set [3]; 35.1 µg/mL (≈ 106 µM) in the data set with K562; 25.4 µg/mL (≈ 76.9 µM) in data set [2].
